# Experimental data: ChEMBL document CHEMBL1133896, “Structure-activity study and analgesic efficacy of amino acid derivatives as N-type calcium channel blockers” (Bioorg Med Chem Lett, 2001)
# Key:
# [1] = In vitro inhibition against L-type calcium influx in mouse pituitary tumor derived cells (AtT-20); assay type: functional; settings: AtT20
# [2] = Selectivity ratio between the L-type to N-type calcium influx; assay type: functional
# [3] = biological target: T1, Voltage-dependent N-type calcium channel subunit alpha-1B (Homo sapiens, UniProt Q00975); assay: In vitro inhibition against N-type calcium influx in IMR-32 cells; assay type: functional, cell-based
# Target sequence in this assay (Q00975 whole entry): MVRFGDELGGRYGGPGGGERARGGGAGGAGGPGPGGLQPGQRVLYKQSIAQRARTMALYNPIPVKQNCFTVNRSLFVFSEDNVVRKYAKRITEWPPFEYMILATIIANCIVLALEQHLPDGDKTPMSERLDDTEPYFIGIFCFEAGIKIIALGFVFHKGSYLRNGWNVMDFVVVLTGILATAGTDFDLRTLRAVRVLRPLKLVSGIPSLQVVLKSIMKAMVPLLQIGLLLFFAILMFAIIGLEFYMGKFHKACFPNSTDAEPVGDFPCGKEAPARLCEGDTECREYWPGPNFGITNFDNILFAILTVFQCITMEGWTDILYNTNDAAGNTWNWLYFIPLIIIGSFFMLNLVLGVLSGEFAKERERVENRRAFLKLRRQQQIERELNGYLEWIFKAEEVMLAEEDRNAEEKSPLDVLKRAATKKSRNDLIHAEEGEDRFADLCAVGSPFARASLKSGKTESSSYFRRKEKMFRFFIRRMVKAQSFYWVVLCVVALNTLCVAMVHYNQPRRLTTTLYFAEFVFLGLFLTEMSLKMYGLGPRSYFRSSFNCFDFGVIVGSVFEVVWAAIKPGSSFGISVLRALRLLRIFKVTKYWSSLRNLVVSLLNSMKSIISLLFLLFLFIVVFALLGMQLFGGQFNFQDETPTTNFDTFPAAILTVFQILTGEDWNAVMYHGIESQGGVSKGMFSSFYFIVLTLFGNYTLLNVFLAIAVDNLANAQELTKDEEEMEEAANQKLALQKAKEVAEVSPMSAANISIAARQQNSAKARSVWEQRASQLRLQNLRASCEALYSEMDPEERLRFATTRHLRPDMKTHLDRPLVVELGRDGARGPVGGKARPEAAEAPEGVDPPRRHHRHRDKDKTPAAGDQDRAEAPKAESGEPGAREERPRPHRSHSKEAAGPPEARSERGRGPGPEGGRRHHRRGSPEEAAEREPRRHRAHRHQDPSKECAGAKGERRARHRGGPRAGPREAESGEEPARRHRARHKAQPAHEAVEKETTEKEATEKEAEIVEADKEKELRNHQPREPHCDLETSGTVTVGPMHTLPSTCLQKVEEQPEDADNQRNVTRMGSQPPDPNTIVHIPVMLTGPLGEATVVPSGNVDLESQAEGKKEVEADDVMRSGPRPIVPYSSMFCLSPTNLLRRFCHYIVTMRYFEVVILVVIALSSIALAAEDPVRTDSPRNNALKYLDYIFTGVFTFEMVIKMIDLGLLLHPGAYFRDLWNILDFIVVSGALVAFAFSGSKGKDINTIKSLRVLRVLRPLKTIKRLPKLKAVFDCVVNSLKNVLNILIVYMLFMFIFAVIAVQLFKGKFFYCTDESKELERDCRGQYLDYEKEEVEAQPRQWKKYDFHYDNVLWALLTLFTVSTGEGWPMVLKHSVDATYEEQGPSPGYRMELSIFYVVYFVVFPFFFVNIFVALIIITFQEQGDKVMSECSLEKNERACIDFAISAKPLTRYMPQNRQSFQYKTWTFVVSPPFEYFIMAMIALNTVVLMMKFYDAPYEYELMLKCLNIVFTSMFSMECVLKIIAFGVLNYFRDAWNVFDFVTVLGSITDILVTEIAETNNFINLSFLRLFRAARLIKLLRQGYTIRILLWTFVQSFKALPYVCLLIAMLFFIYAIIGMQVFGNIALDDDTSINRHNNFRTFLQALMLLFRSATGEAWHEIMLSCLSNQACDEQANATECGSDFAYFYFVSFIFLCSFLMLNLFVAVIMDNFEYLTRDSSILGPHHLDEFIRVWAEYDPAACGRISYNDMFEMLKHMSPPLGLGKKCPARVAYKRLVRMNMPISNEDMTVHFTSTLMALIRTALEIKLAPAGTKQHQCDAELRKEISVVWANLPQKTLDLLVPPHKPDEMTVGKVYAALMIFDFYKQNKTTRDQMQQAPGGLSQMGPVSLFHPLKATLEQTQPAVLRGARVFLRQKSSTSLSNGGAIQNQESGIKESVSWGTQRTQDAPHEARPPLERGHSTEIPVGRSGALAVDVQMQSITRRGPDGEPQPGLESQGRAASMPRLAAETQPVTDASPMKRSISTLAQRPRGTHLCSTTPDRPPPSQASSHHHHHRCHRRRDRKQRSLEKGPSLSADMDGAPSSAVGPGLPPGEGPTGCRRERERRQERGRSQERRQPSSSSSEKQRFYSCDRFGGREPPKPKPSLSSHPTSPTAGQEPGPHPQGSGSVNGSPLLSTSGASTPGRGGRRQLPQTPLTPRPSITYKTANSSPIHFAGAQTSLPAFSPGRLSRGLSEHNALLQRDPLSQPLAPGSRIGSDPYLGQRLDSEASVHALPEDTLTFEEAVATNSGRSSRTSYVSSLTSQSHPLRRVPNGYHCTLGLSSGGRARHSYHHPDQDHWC
# Rattus norvegicus [4] = assay: In vivo analgesic efficacy in the rat formalin induced pain model at 3 nmol/rat intrathecal dose; assay type: functional
# Method in brief: (§1)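 Rat formalin test. The read-out was paw flinching during the persistent nociceptive phase, expressed as % inhibition, n=3. Blood pressure and neurological behavior were also observed.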
# [5] = biological target: T1, Voltage-dependent N-type calcium channel subunit alpha-1B; assay: In vitro inhibition of N-type calcium channel current in IMR-32 cells at 10 uM; assay type: functional
# Target sequence in this assay (Q00975 whole entry, looked up): as the sequence (Q00975 whole entry) above
# Rattus norvegicus [6] = assay: In vivo analgesic efficacy in rat formalin induced pain model at 100 mg/kg peroral dose; assay type: functional; settings: route oral; method in brief: as §1
Compound,IC50 [1],Selectivity ratio [2],IC50 [3],Inhibition (Rattus norvegicus [4]),inhibition [5],inhibition in vivo at 100 mg/kg (Rattus norvegicus [6])
COc1ccc(COC(=O)[C@@H](CC(=O)OC2CCCC2)NC(=O)OC(C)(C)C)cc1,2.9 µM,1.5,2 µM,,,
COc1ccc(COC(=O)[C@H](CC(=O)OC2CCC2)NC(=O)OC(C)(C)C)cc1,28 µM,1.9,15 µM,,,
COc1ccc(CNC(=O)[C@H](COCC2CCCCC2)NC(=O)OC(C)(C)C)cc1,3.8 µM,4,0.95 µM,35%,38%,
COc1ccc(COC(=O)[C@H](COC(=O)C2CCCCC2)NC(=O)OC(C)(C)C)cc1,10 µM,6.3,1.6 µM,,,
COc1ccc(CNC(=O)[C@H](CCOC2CCCCC2)NC(=O)OC(C)(C)C)cc1,13 µM,3.3,4 µM,,,
COc1ccc(CN(C)C(=O)[C@H](COCC2CCCCC2)NC(=O)OC(C)(C)C)cc1,1.4 µM,0.8,1.8 µM,,,
COc1ccc(COC(=O)[C@H](COCC2CCCCC2)NC(=O)OC(C)(C)C)cc1,8.4 µM,7,1.2 µM,,,
COC(=O)C[C@H](NC(=O)OC(C)(C)C)C(=O)OCc1ccc(OC)cc1,14 µM,0.5,26 µM,,,
COc1ccc(COC(=O)[C@H](CC(=O)OC2CCCC2)NC(=O)OC(C)(C)C)cc1,15 µM,4.4,3.4 µM,31%,34%,
CC(C)(C)OC(=O)N[C@@H](CC(=O)OC1CCCC1)C(=O)OCc1ccc(Br)cc1,5.3 µM,1.6,3.4 µM,,,
COc1ccc(COC(=O)[C@H](CC(=O)OC2CCCCC2)NC(=O)OC(C)(C)C)cc1,16 µM,7,2.3 µM,,,
COc1cccc(COC(=O)[C@H](CC(=O)OC2CCCC2)NC(=O)OC(C)(C)C)c1,12 µM,3.2,3.8 µM,,,
COc1ccccc1COC(=O)[C@H](CC(=O)OC1CCCC1)NC(=O)OC(C)(C)C,15 µM,2.8,5.4 µM,,,
COc1ccc(CNC(=O)[C@H](CSCC2CCCC2)NC(=O)OC(C)(C)C)cc1,3.9 µM,6.2,0.63 µM,47%,45%,43%
COc1ccc(CNC(=O)[C@H](CSCC2CCCCC2)NC(=O)OC(C)(C)C)cc1,1.7 µM,2.8,0.61 µM,36%,66%,
CC(C)(C)OC(=O)N[C@@H](CC(=O)OC1CCCC1)C(=O)OCc1ccc(Cl)cc1,16 µM,4.8,3.3 µM,,,
COc1ccc(COC(=O)[C@H](CC(=O)OC2CCCCCC2)NC(=O)OC(C)(C)C)cc1,12 µM,4.6,2.6 µM,,,
